{"source": "paper PMC7312786", "about": "(Biochemistry, 2018)", "key": {"[1]": {"target": "T1, hRev1 (Homo sapiens, UniProt Q9UBZ9)", "T1 sequence (Q9UBZ9 330-833)": "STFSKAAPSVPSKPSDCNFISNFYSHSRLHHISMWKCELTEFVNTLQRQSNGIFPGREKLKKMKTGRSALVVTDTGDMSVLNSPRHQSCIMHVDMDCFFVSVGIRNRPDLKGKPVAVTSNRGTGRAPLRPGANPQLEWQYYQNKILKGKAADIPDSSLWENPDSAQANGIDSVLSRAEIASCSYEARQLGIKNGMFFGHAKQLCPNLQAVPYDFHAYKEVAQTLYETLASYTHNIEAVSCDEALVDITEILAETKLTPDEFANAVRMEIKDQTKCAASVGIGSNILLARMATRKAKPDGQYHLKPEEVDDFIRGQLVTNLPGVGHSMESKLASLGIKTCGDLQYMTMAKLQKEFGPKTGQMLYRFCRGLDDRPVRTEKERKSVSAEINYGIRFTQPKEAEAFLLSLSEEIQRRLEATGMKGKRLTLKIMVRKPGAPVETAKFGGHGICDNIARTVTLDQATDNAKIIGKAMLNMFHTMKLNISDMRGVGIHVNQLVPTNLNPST", "experiment": "Gel-based pol extension assay, hRev1", "format": "biochemical", "details": "read-out: IC50, hRev1, gel-based assay; best-fit value (95% confidence interval), three experiments"}, "[2]": {"target": "T2, hpol κ (Homo sapiens, UniProt Q9UBT6)", "T2 sequence (Q9UBT6 19-526)": "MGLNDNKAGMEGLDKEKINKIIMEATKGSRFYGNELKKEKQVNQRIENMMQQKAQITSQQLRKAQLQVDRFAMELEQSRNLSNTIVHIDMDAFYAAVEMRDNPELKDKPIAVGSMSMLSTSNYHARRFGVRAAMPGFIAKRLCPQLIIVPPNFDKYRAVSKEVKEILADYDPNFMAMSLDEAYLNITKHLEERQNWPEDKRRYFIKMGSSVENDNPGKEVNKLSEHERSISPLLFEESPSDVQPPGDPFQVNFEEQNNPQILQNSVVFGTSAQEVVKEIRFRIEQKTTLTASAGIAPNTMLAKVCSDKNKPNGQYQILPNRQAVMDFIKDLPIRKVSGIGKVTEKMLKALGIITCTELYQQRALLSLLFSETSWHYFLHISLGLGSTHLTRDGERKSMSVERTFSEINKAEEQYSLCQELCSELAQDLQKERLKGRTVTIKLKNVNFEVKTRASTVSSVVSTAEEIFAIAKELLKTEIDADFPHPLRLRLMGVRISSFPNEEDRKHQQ", "experiment": "Gel-based pol extension assay, hpol κ", "format": "biochemical", "procedure,_shortened": "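Gel extension assay with hpol ι core (residues 1–446) or hpol κ core (residues 19–526). Enzyme 2 nM preincubated 5 min with increasing test compound in 50 mM HEPES pH 7.5, 50 mM NaCl, 1 mM DTT, 0.1 mg/mL BSA, 10% glycerol. Started at 37 °C with 200 nM FAM-labeled 13/18-mer primer–template, 10 μM each dNTP, 5 mM MgCl₂. Quench: 20 mM EDTA/95% formamide, 95 °C. Triplicate; IC50 mean ± SD.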"}, "[3]": {"target": "TbPol I (Mycobacterium tuberculosis, UniProt P9WNU5)", "sequence (P9WNU5 whole entry)": "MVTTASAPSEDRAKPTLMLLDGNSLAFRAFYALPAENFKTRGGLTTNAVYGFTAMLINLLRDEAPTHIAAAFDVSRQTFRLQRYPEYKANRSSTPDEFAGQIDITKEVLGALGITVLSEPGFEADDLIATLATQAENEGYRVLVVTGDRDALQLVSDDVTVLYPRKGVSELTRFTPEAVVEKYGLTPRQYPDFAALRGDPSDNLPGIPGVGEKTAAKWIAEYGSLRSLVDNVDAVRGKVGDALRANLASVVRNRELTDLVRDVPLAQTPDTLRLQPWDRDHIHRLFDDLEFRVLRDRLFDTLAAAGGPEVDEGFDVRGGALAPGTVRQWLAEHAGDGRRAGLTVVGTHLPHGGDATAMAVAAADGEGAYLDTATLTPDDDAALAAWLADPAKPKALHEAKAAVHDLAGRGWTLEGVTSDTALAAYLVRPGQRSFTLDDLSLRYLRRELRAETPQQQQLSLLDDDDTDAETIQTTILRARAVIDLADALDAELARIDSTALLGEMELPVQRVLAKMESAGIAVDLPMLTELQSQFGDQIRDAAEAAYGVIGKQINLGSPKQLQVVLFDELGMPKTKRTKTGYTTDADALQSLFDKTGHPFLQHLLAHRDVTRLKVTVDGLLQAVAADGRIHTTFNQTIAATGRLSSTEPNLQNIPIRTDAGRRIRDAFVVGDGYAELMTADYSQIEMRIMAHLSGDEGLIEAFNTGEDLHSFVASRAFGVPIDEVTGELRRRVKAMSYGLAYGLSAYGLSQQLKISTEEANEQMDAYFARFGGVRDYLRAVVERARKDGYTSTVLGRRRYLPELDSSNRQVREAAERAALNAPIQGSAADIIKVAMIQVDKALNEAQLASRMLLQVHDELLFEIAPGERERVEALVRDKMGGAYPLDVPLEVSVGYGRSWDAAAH", "experiment": "Fluorescence-based pol activity assay, Tb Pol I", "format": "biochemical", "details": "20 μM PNR-7-02; mean (±SD)"}, "[4]": {"target": "T3, hpol λ (Homo sapiens, UniProt Q9UGP5)", "T3 sequence (Q9UGP5 251-575 limits assumed)": "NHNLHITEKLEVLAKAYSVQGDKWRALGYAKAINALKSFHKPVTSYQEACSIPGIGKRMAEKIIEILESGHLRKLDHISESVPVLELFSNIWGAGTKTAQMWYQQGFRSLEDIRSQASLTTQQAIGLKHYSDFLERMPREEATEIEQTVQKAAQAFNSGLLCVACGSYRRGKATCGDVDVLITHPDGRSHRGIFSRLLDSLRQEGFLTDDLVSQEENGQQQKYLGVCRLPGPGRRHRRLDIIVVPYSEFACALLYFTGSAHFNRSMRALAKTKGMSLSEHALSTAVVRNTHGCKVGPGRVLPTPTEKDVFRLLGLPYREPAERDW", "experiment": "Fluorescence-based pol activity assay, hpol λ", "format": "biochemical"}, "[5]": {"target": "T4, hpol η binding to primer–template DNA (Homo sapiens, UniProt Q9Y253)", "T4 sequence (Q9Y253 1-437)": "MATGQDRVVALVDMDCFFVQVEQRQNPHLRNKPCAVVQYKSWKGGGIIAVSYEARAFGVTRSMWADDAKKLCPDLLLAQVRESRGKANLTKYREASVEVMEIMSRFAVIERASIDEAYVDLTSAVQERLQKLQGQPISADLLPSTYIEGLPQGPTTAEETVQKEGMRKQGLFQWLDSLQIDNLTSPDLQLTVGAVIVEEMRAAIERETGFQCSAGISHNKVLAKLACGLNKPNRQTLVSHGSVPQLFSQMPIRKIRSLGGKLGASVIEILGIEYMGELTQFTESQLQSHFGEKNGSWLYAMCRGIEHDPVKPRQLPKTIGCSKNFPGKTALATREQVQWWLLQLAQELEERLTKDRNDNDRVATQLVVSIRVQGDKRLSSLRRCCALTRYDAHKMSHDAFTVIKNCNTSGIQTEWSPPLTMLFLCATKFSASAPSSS", "experiment": "Fluorescence anisotropy DNA binding assay", "details": "1–12 μM inhibitor, also above the IC50"}, "[6]": {"system": "HAP-1 cells (hpol η-proficient, parental)", "experiment": "Cell viability", "format": "cell-based, human", "details": "for Combination index (CI) with CDDP: Chou–Talalay", "procedure,_shortened": "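HAP-1 parental or CRISPR hpol η-null cells in IMDM with 10% FBS and 1% antibiotic/antimycotic, passage 8–10, seeded 5000 cells/well. Next day: CDDP 0–100 μM alone or with 0.1 or 1 μM test compound, 48 h. Cells washed twice in DPBS, then 2 μM Calcein-AM for 30 min at 25 °C; fluorescence ex 490/em 520 nm. Viability as % of untreated. […] Combination index by Chou–Talalay.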"}}}
{"molecule": "O=C1NC(=S)NC(=O)C1=Cc1cn(Cc2ccc3ccccc3c2)c2ccc(Cl)cc12", "note": "[PNR-7-02, 5-((5-chloro-1-(naphthalen-2-ylmethyl)-1H-indol-3-yl)methylene)-2-thioxodihydropyrimidine-4,6-(1H,5H)-dione]", "values": [{"measurement": "IC50", "setting": "[1]", "value": 8, "unit": "µM"}, {"measurement": "Increase in IC50 against hpol κ", "setting": "[2]; gel-based assay, relative to hpol η / hRev1", "value": "~3", "unit": "fold"}, {"measurement": "IC50", "setting": "[2]; read-out: IC50, hpol κ, gel-based assay, best-fit value (95% confidence interval), three experiments", "value": 22, "unit": "µM"}, {"measurement": "Pol activity relative to DMSO control, TbPol I", "setting": "[3]", "value": "93 (±2) %"}, {"measurement": "Effect on catalysis by hpol λ", "setting": "[4]; 20 μM PNR-7-02", "value": "strongly inhibited"}, {"measurement": "Pol activity relative to DMSO control, hpol λ", "setting": "[4]; 20 μM PNR-7-02, mean (±SD)", "value": "5.9 (±2.1) %"}, {"measurement": "IC50", "setting": "[4]; read-out: IC50, hpol λ, best-fit value and 95% confidence interval, three replicates", "value": 8, "unit": "µM"}, {"measurement": "Change in Kd,DNA for hpol η binding to DNA", "setting": "[5]", "value": "less than 20%"}, {"measurement": "Combination index values with CDDP, hpol η-proficient cells (summary)", "setting": "[6]; hpol η-proficient cells co-treated with PNR-7-02", "value": "0.4–0.6"}, {"measurement": "Combination index (CI) with CDDP", "setting": "[6]; parental HAP-1, 0.1 μM PNR-7-02", "value": 0.47}, {"measurement": "Combination index (CI) with CDDP", "setting": "[6]; parental HAP-1, 1 μM PNR-7-02", "value": 0.59}, {"measurement": "Decrease of CDDP EC50 on co-treatment with PNR-7-02", "setting": "[6]; parental HAP-1, both concentrations of inhibitor (0.1 and 1 μM)", "value": "> 2", "unit": "fold"}, {"measurement": "EC50", "setting": "[6]; read-out: EC50, cell viability, PNR-7-02 alone, hpol η-proficient parental HAP-1, 48 h", "value": 4.6, "unit": "µM"}]}
